# This is a sample that favours compounds with a hit; in the whole collection about 2.5% have one here.
# NTR1 agonist = agonists of human neurotensin receptor NTR1; P30989; NTR1-U2OS beta-arrestin-GFP spot imaging, agonist mode; activation, % at 20 µM; 330,000 tested, 0.17% active; AID 493036;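 active = activation at or above 40% of the spot to cytoplasm intensity ratio, with at least 20 cells analyzed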;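 also: 0% = DMSO without peptide and 100% = 100 nM NTR1 peptide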
# Target sequence (P30989 whole entry, looked up): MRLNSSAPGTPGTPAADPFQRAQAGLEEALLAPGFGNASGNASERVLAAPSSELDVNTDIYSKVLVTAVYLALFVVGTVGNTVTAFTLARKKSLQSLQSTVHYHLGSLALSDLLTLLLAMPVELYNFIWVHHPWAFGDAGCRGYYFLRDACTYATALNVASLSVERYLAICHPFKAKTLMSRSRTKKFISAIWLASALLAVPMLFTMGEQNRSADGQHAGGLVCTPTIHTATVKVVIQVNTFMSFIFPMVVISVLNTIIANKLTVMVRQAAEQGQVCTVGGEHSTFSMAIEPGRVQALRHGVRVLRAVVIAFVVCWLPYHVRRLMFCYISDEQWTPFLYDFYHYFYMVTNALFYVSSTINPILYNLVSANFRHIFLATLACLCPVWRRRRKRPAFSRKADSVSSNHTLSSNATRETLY
# MC4R antag cAMP = blocks human MC4R cAMP signaling | P32245 | inhibition, % at 6.5 µM | 360,000 tested, 0.48% active | MC4R-expressing cells, MTII-stimulated cAMP, LANCE TR-FRET;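 active = inhibition above its plate's cutoff, the mean of tested wells on that plate plus 3 SD, cut at about 29% in these data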;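 also: 0% = Melanotan II alone and 100% = Melanotan II plus saturating MCL0020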
#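 system = U2OS cells with stable human MC4R expression | also added = Melanotan II challenge after compound preincubation | dosing = one concentration, 6.5 µM nominal | incubation = compound 30 min, challenge 1 h, detection 1 h | measured by = TR-FRET with Eu-cAMP and labeled anti-cAMP, 671 nm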
# sPLA2-III inh = Inhibits HGIII-sPLA2 liposome hydrolysis, primary screen. Q9NZ20. QFRET BODIPY PC-A2 liposome hydrolysis, fluorescence. 370,000 tested, 0.56% active. inhibition, % at 12.2 µM;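 active = inhibition above mean plus 3 SD of compounds lying within the high and low control bounds, cut at about 19% in these data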;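 also: 0% = median of test compound wells and 100% = no enzyme DMSO wells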
# Bfl-1 A1 inh = inhibitors of the anti-apoptotic protein A1, read as caspase activation | MEF A1-2A-BIM cells, Caspase-Glo 3/7 luminescence, 3 h; percent of clofoctol response, vehicle zero | caspase activation, % (concentration not given with the values) | 330,000 tested, 0.066% active;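 active = over half of replicate activation scores above 10%, or exactly half above 10 with the replicate mean above 10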
# MC4R barr agon = agonists of human melanocortin 4 receptor (MC4R) beta-arrestin. P32245. U2OS MC4R beta-arrestin complementation, luminescence; percent of melanotan II response, DMSO zero. activation, % at 8.9 µM. 360,000 tested, 0.98% active. AID 540308;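 active = activation above a per-plate cutoff, the mean activation of sample wells on that plate plus 3 SD, cut at about 8% in these data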
# Granule exo inh = blocks lytic granule exocytosis. inhibition, % at 10 µM. 360,000 tested, 0.66% active. TALL-104 LAMP-1 surface exposure, flow cytometry; cells stimulated with thapsigargin and PMA;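 active = inhibition above about 55%, limit read from the data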
# * hit, by the source's call; nt = no result given.
SMILES,NTR1 agonist,MC4R antag cAMP,sPLA2-III inh,Bfl-1 A1 inh,MC4R barr agon,Granule exo inh
C(=Nc1cccc2c(N=Cc3ccco3)cccc12)c1ccco1,0,-1,nt,0,-3,103*
O=Cc1cnc2ccccc2c1-c1ccccc1,9,-6,8,0,1,80*
CCCCCCCCOC(=O)c1c(CSC(=N)N)n(C)c2cc(Br)c(OC(C)=O)cc12,15,8,16,0,2,72*
O=C(Cn1nc(-c2ccccc2)ccc1=O)Nc1ccc(-n2cnnn2)cc1,-1,3,-6,0,-1,0
Cc1cccc(OCC(=O)N/N=C/c2cn[nH]c2-c2ccc(Cl)c(Cl)c2)c1,15,15,-24,-2,4,2
CC(=O)Nc1ccc(NC(=O)C2CCCN(c3ncccn3)C2)cc1 (stereo not given),9,-2,5,-1,0,-2
O=C(CSc1nc2ccccc2c(=O)n1-c1ccccc1)NCc1ccc2c(c1)OCO2,2,-2,1,0,0,-2
CCN(CC)C(=S)SSC(=S)N(CC)CC,6,-7,-2,0,-2,64*
CC(OC(=O)c1n[nH]c2ccccc12)C(=O)NC1CCCCC1C (stereo not given),-2,-7,-4,-2,2,0
Cc1ccc(CN2CCCCC(NC(=O)c3cccc(C(F)(F)F)c3)C2=O)cc1 (stereo not given),nt,nt,-3,nt,nt,nt
C[C@H]1CN=C(Nc2ccccc2)N1CCc1ccccc1,3,0,7,1,0,3
O=C(CSc1nnc(-c2ccc(Br)cc2)o1)Nc1cccc2ccccc12,0,5,-5,0,9.1*,2
COc1ccc(-c2cc(C(=O)NN=Cc3ccc(O)c(OC)c3)[nH]n2)cc1,nt,nt,-2,nt,nt,nt
C[C@H](CO)N1C[C@H](C)[C@@H](CN(C)Cc2cccnc2)OCc2cnnn2CCCC1=O,nt,7,11,nt,1,0
CCC(C)Sc1nc2c(c(=O)[nH]1)C(c1cccs1)C1=C(CCCC1=O)N2 (stereo not given),-1,9,6,1,4,-2
Cc1ccn2c(NC3CCCCC3)c(-c3cccc(SC4CCCCC4)c3)nc2c1,1,8,10,1,-1,7
CCC[C@@H](CN1CCC[C@H]1CN1C(N)=NC[C@@H]1Cc1ccccc1)N1C[C@@H]([C@H](C)CC)N(CCCC2CCCC2)C1=N,5,39*,nt,0,3,21
Fc1ccc2[nH]c3c(N4CCN(c5ccccc5)CC4)ncnc3c2c1,41*,21,-7,1,4,52
Cc1cc(C(F)(F)F)nc(SCCN2CCCCC2)c1C#N,0,2,-10,-1,2,0
C=CCn1c(SCC(=O)Nc2nccs2)nnc1-c1cc2cccc(OC)c2o1,1,1,1,0,9.3*,2
Cc1cccc(OCC(=O)O/N=C(\N)c2ccc(Cl)cc2)c1,0,-2,nt,-1,12*,0
O=C(NCc1cccnc1)/C(=C\c1ccc(-c2cccc(Cl)c2)o1)S(=O)(=O)c1ccccc1,nt,23,-12,0,0,90*
CC(C)c1ccc(NCCC(=O)c2cccs2)cc1,1,6,27*,-2,2,11
O=C(Nc1ccc(N=Nc2ccccc2)cc1)c1ccccc1Cl,0,6,3,0,9.5*,-12
CCOC(=O)[C@]12CCCCC/C=C\1N(CCc1ccc(Cl)cc1)C(=O)[C@H]2CC(=O)NCC1CCCCC1,nt,nt,-6,nt,nt,nt
SMILES,NTR1 agonist,MC4R antag cAMP,sPLA2-III inh,Bfl-1 A1 inh,MC4R barr agon,Granule exo inh
COCCCNC(=O)C[C@H]1C[C@@]2(C(=O)OC)C(=C[C@H](C(C)C)O[C@@H]2C2CC2)N(Cc2ccc3c(c2)OCO3)C1=O,nt,nt,-4,nt,nt,nt
CCCN(CCC)Cc1c(C(=O)N/N=C/CCc2ccccc2)nnn1-c1nonc1N,2,9,0,1,9.2*,8
Cc1cc(N2CCCC2)c(F)cc1/C=C\[N+](=O)[O-],nt,-10,-4,nt,5,74*
COC(=O)N1CCCC1c1cccc2[nH]cc(C)c12 (stereo not given),nt,nt,-10,nt,nt,nt
COc1ccc(OC)c2cc3ccccc3cc12,nt,-7,2,nt,-1,104*
O=C(COC(=O)CNS(=O)(=O)c1cccc(F)c1)NCCc1ccccc1,-1,27,-11,nt,-2,-4
O=C(O)c1ccc(N2C(=O)CC(SC(=NCc3ccc4c(c3)OCO4)Nc3ccccc3)C2=O)cc1 (stereo not given),1,-12,-15,0,0,46
CSc1cccc(NC(N)=O)c1,2,20,-1,0,-3,6
CC1(NC(=S)Nc2ccccc2)CCS(=O)(=O)C1 (stereo not given),0,1,0,0,9.1*,-4
O=C(NC(c1ccc(F)cc1)c1ccc2ccccc2n1)C1CCN(CCOc2ccc(F)cc2)CC1 (stereo not given),nt,10,-24,nt,1,23
CCN(C(=O)CCN1C(=O)c2ccccc2S1(=O)=O)c1ccccc1,0,-6,3,5.7*,2,-2
Cc1ccc(N=c2ssnc2Cl)cc1,1,8,14,1,-2,95*
COc1ccc(C2OC(CCc3ccccc3)CC3=C2C(=O)OC(C)(C)O3)cc1 (stereo not given),nt,nt,6,nt,nt,-4
COc1ccccc1NC(=O)NCc1nc(-c2ccc(C(F)(F)F)cc2)no1,5,10,13,1,8.5*,-4
O=C1C=C(c2c(O)ccc3ccccc23)c2ccccc2C1=O,nt,11,-54,nt,4,104*
CC(C)C[C@@H]1COc2cccc(NC3CC3)c2S(=O)(=O)N1,nt,nt,-5,nt,nt,nt
CCOC(=O)c1cnn(-c2nc(-c3ccc(C)cc3)cs2)c1C(F)(F)F,nt,13,1,0,0,4
CC(C)(C)N(Cc1ccccc1)C(=O)COC(=O)c1ccc(S(=O)(=O)N2CCOCC2)cc1,1,14,-21,2,-1,63*
O=C(NC(=S)NNC(=O)c1ccccc1[N+](=O)[O-])c1ccccc1,-1,9,3,0,2,-2
C[C@@H]1CN([C@@H](C)CO)C(=O)CCCn2cc(nn2)CO[C@H]1CN(C)C(=O)CCC(F)(F)F,nt,nt,9,nt,nt,nt
O=C1C(Nc2ccc(O)cc2)=C/C(=N/S(=O)(=O)c2cccs2)c2ccccc21,nt,-23,-51,nt,-2,57*
COc1cc(NC(=S)NC(=O)c2ccccc2F)ccc1NC(=O)c1ccco1,-1,2,4,0,9.1*,0
COC(=O)C1=C(C)N(Cc2cccc(C(F)(F)F)c2)C(=NCc2ccc(C(F)(F)F)cc2)NC1c1cccc(C(F)(F)F)c1 (stereo not given),nt,nt,-13,nt,nt,nt
COc1ccc(NC(=O)c2cc3sccc3n2Cc2ccc(F)cc2)cc1OC,-2,3,-8,-1,-1,0
Cc1ccc2c(CC(=O)OCC(=O)N(CC(C)C)c3c(N)n(Cc4ccccc4)c(=O)[nH]c3=O)coc2c1,0,4,-10,-1,-1,41
CC(=O)Nc1cncc(-c2cccc(N(C)C)c2)n1,nt,12,-3,nt,-1,-8
CC1(C)CC(Nc2ccc(Nc3ccccc3)cc2)CC(C)(C)N1,nt,-13,16,1,-3,83*
COc1ccc(-n2c(SCC(=O)Nc3ccc(Oc4ccccc4)cc3)nnc2-c2ccccc2)cc1,nt,nt,-2,nt,nt,nt

# Screening data (PubChem BioAssay)
